Cytotoxicity data for 97 compounds are collected here from ChEMBL document CHEMBL4513216, “Probing the Open Global Health Chemical Diversity Library for Multistage-Active Starting Points for Next-Generation Antimalarials” (ACS Infect Dis, 2020).

This series is described as follows: Toxicity liver stage against HepG2, at 10uM. The series is classed as cell-based. More on the design: test concentration 10 uM, cell line HepG2-A16-CD81EGFP. The conditions noted are these: human, HepG2-A16-CD81EGFP cells; read-out: INHIBITION
The gist of the method: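 Uninfected HepG2-A16-CD81EGFP cells, 3 × 10^3 per well, 1536-well, plated on prespotted compound at 10 μM final, parasite-free screening media added to match infected plates; puromycin 10 μM positive, DMSO 0.5% negative; run in parallel with 48 h PbLuc assay at 37 °C, 5% CO2; viability by CellTiter-Glo luminescence, normalized to controls.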
As for `O=S(=O)(NCc1cn2ccccc2n1)N1CCOCC1`, the cytotoxicity at 10 µM turned out to be 2.69%.

Consider `COc1ccc(CNC[C@H]2COCc3nc4cc(F)ccc4n32)cc1`, for which the cytotoxicity at 10 µM turned out to be 1.52%.

As for `CCc1c(C)sc2c1c(N)nc(=O)n2CCN1CCOCC1`, the cytotoxicity at 10 µM was determined as 1.17%.

Take `COCCn1ccc(=O)c(OCC(=O)Nc2ccc(OC)c(Cl)c2)c1C`: the cytotoxicity at 10 µM stood at 5.36%.

For `CC1=Nc2c(c(=O)[nH]n2C(C)C)C(c2ccc3c(c2)n(C)c(=O)n3C)S1` (configuration not stated), the cytotoxicity at 10 µM worked out at 3.75%.

With `O=c1n(Cc2cccc(C(F)(F)F)c2)nc2ncccn12`, the cytotoxicity at 10 µM was -8.64%.

As for `C1CN(c2nc3c(c(NC4CC4)n2)CN(CC2CCOC2)CC3)CCO1` (configuration not stated), the cytotoxicity at 10 µM was -2.22%.

Regarding `CC(=O)N1CCC2(CC1)C(=O)N(c1cccnc1)c1ccc(F)cc12`, the cytotoxicity at 10 µM was determined as 10.6%.

As for `O=C1[C@@H]2CCN(CC3CCOCC3)C[C@@H]2OCCN1c1ccccc1`, the cytotoxicity at 10 µM is -5.21%.

On to `CC(C)C(=O)N1CC[C@@H]2CN(Cc3ccncc3)S(=O)(=O)[C@@H]2CC1`, for which the cytotoxicity at 10 µM is 5.38%.

Consider `COCCO[C@H]1CCN(c2cc(OC)ncn2)[C@H]1Cc1ccncc1`, for which the cytotoxicity at 10 µM is -146%.

Regarding `CCOC(=O)C1CN(S(=O)(=O)CC)Cc2ncn(CC)c21` (configuration not stated), the cytotoxicity at 10 µM is 6.83%.

For `CN1CCN(C(=O)c2n[nH]c3c2CCN(Cc2nccs2)C3)CC1`, the cytotoxicity at 10 µM was -143%.

Regarding `Cc1nccc([C@@H]2C[C@@H]3CCN(S(=O)(=O)C4CC4)C[C@H]3O2)n1`, the cytotoxicity at 10 µM was -5.9%.

Regarding `COC(=O)CCC(=O)N1CCC2(CN(Cc3cccc(F)c3)C2)C1`, the cytotoxicity at 10 µM worked out at 4.6%.

As for `O=C1NCC[C@]12CN(Cc1ccoc1)C[C@H]2c1ccccc1`, the cytotoxicity at 10 µM came to 4.55%.

Take `Cc1c(Br)c(C(=O)NC(C)c2ccccc2)nn1C` (configuration not stated): the cytotoxicity at 10 µM is -4.34%.

`CCn1nc(C)c2nc(C(C)C)nc(N3CCOCC3)c21`: the cytotoxicity at 10 µM stood at 2.88%.

Take `N#Cc1ccc(C2CC(=O)Nc3c(C(=O)O)nsc32)cc1` (configuration not stated): the cytotoxicity at 10 µM stood at 3.02%.

Regarding `O=C1Nc2ccccc2CC12CCCN2Cc1ccc(F)cc1` (configuration not stated), the cytotoxicity at 10 µM is 10.5%.

For `CC(C)(C)c1nc(CN(CCO)Cc2cc(Br)ccc2F)no1`, the cytotoxicity at 10 µM is 8.52%.

With `CS(=O)(=O)Cc1ccc(OCc2ccc(F)cc2)cc1`, the cytotoxicity at 10 µM was determined as 22.9%.

Consider `CCCn1cc(C(=O)NCCS(N)(=O)=O)c2ccccc21`, for which the cytotoxicity at 10 µM worked out at 5.15%.

Consider `Cc1cc(C)cc(C(=O)NCCS(=O)(=O)N2CCSCC2)c1`, for which the cytotoxicity at 10 µM is -12.5%.

Consider `Cc1nn(C)c(C)c1C(C)NCc1ccc(OC(C)C)cc1` (configuration not stated), for which the cytotoxicity at 10 µM is 15.3%.

`CC(CNC(=O)c1cc(N2CCNC2=O)ccc1F)c1ccccc1` (configuration not stated): the cytotoxicity at 10 µM was -2.1%.

As for `NC(=O)c1cnc(NC2CCN(C(=O)C3CC3)CC2)c(Cl)c1`, the cytotoxicity at 10 µM is -14.2%.

With `COC(=O)c1ccc(Cn2nc(C)cc2C)c(F)c1`, the cytotoxicity at 10 µM amounted to 4.11%.

Take `Cc1nsc(N2CCCN(C(=O)NCc3cccnc3)CC2)n1`: the cytotoxicity at 10 µM was -0.555%.

In the case of `OCCOc1ccc(NCc2cccc3cccnc23)cn1`, the cytotoxicity at 10 µM was -3.24%.

Take `N#Cc1ccc(SCCOCCO)c(F)c1`: the cytotoxicity at 10 µM amounted to 0.513%.

As to `CC(C)N(Cc1ccccc1)Cc1nnsc1Cl`, the cytotoxicity at 10 µM was -9.44%.

In the case of `CC(C)C(=O)NC1CCN(c2cccc(OC(F)(F)F)c2)C1=O` (configuration not stated), the cytotoxicity at 10 µM was -4.13%.

For `CCN1CCN(c2ccc(F)cc2C(C)NCc2nc(C)no2)CC1` (configuration not stated), the cytotoxicity at 10 µM is -17.9%.

In the case of `CC(NC(=O)N(C)Cc1ccc2c(c1)OCO2)c1nncn1C` (configuration not stated), the cytotoxicity at 10 µM was -1.31%.

In the case of `CN(C(=O)c1ccc(C#N)cc1)C1CCN(c2ccccn2)CC1`, the cytotoxicity at 10 µM is -7.56%.

`CC(C)c1nnc(NC(=O)c2cccc(OCC(F)(F)F)n2)[nH]1`: the cytotoxicity at 10 µM was -1.26%.

For the compound `CN(Cc1nnnn1C1CC1)c1cccc2ccccc12`, the cytotoxicity at 10 µM came to 8.38%.

For `CC1(C)Oc2ccc(NC(=O)c3ccc(=O)[nH]n3)cc2O1`, the cytotoxicity at 10 µM came to 10.1%.

On to `Cc1ncc(CNc2cnccc2CO)s1`, for which the cytotoxicity at 10 µM is -24.7%.

For `CS(=O)(=O)c1nccn1CCOc1ccc(F)cc1Cl`, the cytotoxicity at 10 µM stood at 13.1%.

In the case of `C[S+]([O-])CCCNCc1cc(F)ccc1Br` (configuration not stated), the cytotoxicity at 10 µM amounted to 0.732%.

For the compound `Cc1cc(C(=O)NCC(=O)NC(c2ncccc2C)C(C)C)c(C)o1` (configuration not stated), the cytotoxicity at 10 µM was -9.6%.

Consider `Cn1cnc(S(=O)(=O)N2CCSC3(CCCCC3)C2)c1`, for which the cytotoxicity at 10 µM was -5.95%.

Regarding `O=C(c1cccnc1-n1cncn1)N1CCc2ccccc2C1`, the cytotoxicity at 10 µM was -13.9%.

Consider `Cc1nsc(N2CCCN(c3nc(C4CC4)ns3)CC2)n1`, for which the cytotoxicity at 10 µM was -11.5%.

Turning to `CCCn1ncc(C(=O)N2CCN(C3CCCC3)CC2)c1C`, the cytotoxicity at 10 µM was -151%.

On to `CC(=O)N1CCCC(C(=O)NCCc2nc(Cc3ccccc3)no2)C1` (configuration not stated), for which the cytotoxicity at 10 µM was 3.81%.

Consider `CCn1c(N)nc2cc(C(=O)N3CCN(c4nccs4)CC3)cnc21`, for which the cytotoxicity at 10 µM was -17.2%.

With `CN(Cc1noc2c1CCCC2)C(=O)Nc1cccc(S(N)(=O)=O)c1`, the cytotoxicity at 10 µM was -4.32%.

As for `Cc1ccoc1C(=O)N1CCC(n2cc(CO)nn2)CC1`, the cytotoxicity at 10 µM is -1.52%.

In the case of `CN1CC(C(=O)N(C)Cc2cc(-c3cccnc3)no2)NC1=O` (configuration not stated), the cytotoxicity at 10 µM was -3.08%.

As for `CNc1nc2c(c(C(=O)N3CCCC3)n1)CN(C(=O)c1cccs1)CC2`, the cytotoxicity at 10 µM is -112%.

For `CCC1(CO)CCCN(C(=O)c2cc(COc3ccccc3F)[nH]n2)C1` (configuration not stated), the cytotoxicity at 10 µM was found to be 20.8%.

Consider `CC1CCCN(Cc2cccc(C(=O)Nc3nccs3)c2)C1` (configuration not stated), for which the cytotoxicity at 10 µM is -5.68%.

In the case of `CCc1nc(Cn2nc(C3CCNCC3)n(-c3ccccc3)c2=O)cs1`, the cytotoxicity at 10 µM is -1.22%.

For the compound `Cc1nc(N(C)C)nc(NCCc2c[nH]cn2)c1C`, the cytotoxicity at 10 µM turned out to be 3.12%.

With `O=C(NC1CC(=O)N(C2Cc3ccccc3C2)C1)c1csnn1` (configuration not stated), the cytotoxicity at 10 µM was found to be 2.96%.

For the compound `COCc1ccc(C(=O)N2CCN(CC3CC3)[C@@H]3CS(=O)(=O)C[C@@H]32)o1`, the cytotoxicity at 10 µM is -15.5%.

As to `CC(C(=O)O)N1CC2(CCC1=O)CCN(CCSc1ccccc1)CC2` (configuration not stated), the cytotoxicity at 10 µM was determined as 2.57%.

Consider `O=C(CN1CCN(c2ncccn2)[C@@H]2CS(=O)(=O)C[C@@H]21)N1CCCCC1`, for which the cytotoxicity at 10 µM was -6.82%.

For the compound `CCCn1ncc(C(=O)N2CCCC(OCc3ccccn3)C2)c1C` (configuration not stated), the cytotoxicity at 10 µM was -0.2%.

On to `CC(=O)c1cc(CC(=O)NCc2ccc(F)cc2)cs1`, for which the cytotoxicity at 10 µM was -18.7%.

On to `Cc1nccn1CCC1CCCCN1Cc1ccc(N(C)C)nc1` (configuration not stated), for which the cytotoxicity at 10 µM turned out to be 21.3%.

`Cc1[nH]c(=O)[nH]c(=O)c1CN1CCCC(CCc2ccccc2)C1` (configuration not stated): the cytotoxicity at 10 µM is -11.4%.

Turning to `CC(C)(C)c1nc(CN2CCCC2Cn2cncn2)no1` (configuration not stated), the cytotoxicity at 10 µM came to 1.93%.

Regarding `Cc1nn(C)c(C)c1C1CCCN1C(=O)CCc1ccco1` (configuration not stated), the cytotoxicity at 10 µM is -21.5%.

In the case of `Cc1nc2ccnn2c(C)c1CCC(=O)N1CCN2CCCCC2C1` (configuration not stated), the cytotoxicity at 10 µM is -8.82%.

`CC(C)(C)c1ncc(C(=O)NCCNc2ncccn2)s1`: the cytotoxicity at 10 µM was -1.62%.

With `Cc1nn(C)c(Cl)c1C1CCCN1C(=O)c1cccc(C#N)c1` (configuration not stated), the cytotoxicity at 10 µM was -22%.

As for `Cc1nc2n(n1)CC(NCc1cnn(-c3ccccc3)n1)CC2` (configuration not stated), the cytotoxicity at 10 µM is -3.69%.

As to `CC(CO)NC(=O)Nc1ccc(S(C)(=O)=O)nc1` (configuration not stated), the cytotoxicity at 10 µM is -10.2%.

Regarding `CC(=O)NCC1CCN(C(=O)CCOc2ccc(C(C)C)cc2)CC1`, the cytotoxicity at 10 µM is -11.6%.

With `Cn1cc(C2CCCN2Cc2csc(-c3ccccc3)n2)cn1` (configuration not stated), the cytotoxicity at 10 µM is -2.48%.

Consider `CN1CCOC(CNCc2ccc(OCc3ccccn3)cc2)C1` (configuration not stated), for which the cytotoxicity at 10 µM is -13.4%.

For the compound `CC(C)c1nc(CN2CCOC(Cn3cccn3)C2)no1` (configuration not stated), the cytotoxicity at 10 µM was -9.43%.

As for `Cc1cccc(N2CCN(C(=O)NC(C)c3nncn3C)CC2)c1` (configuration not stated), the cytotoxicity at 10 µM was -6.13%.

As for `COCCOc1ncccc1C(=O)N1CCCCC1c1nccs1` (configuration not stated), the cytotoxicity at 10 µM is -11.5%.

`COc1ccc(F)cc1C(=O)N1CCCC(CNS(C)(=O)=O)C1` (configuration not stated): the cytotoxicity at 10 µM is -20%.

Consider `O=C(NCCn1ccnc1)N1CCN(Cc2ccco2)CC1`, for which the cytotoxicity at 10 µM stood at 3.94%.

`OC1(CN2CCOC(Cn3cccn3)C2)CCCCC1` (configuration not stated): the cytotoxicity at 10 µM was -6.11%.

As to `Cc1cnn(CC2CCCN2C(=O)c2cc(C)nc3[nH]nc(C)c23)c1` (configuration not stated), the cytotoxicity at 10 µM was -12.4%.

For the compound `COc1ccc(CN2CCCCC2Cn2nc(C)nc2C)cc1F` (configuration not stated), the cytotoxicity at 10 µM is -15%.

In the case of `c1ccc(-n2cc(CN3CCCC(Cn4cncn4)C3)nn2)cc1` (configuration not stated), the cytotoxicity at 10 µM stood at 1.52%.

As to `Cc1cccc(C)c1NC(=O)CCNC(=O)c1ccoc1`, the cytotoxicity at 10 µM was 3.03%.

For `CCc1[nH]ncc1C(=O)N1CCCN(Cc2cnn(C)c2)CC1`, the cytotoxicity at 10 µM came to 1.71%.

For `CCO[C@@H]1C[C@H]2CN(Cc3ccc(C)o3)CCN2C1`, the cytotoxicity at 10 µM is -149%.

Turning to `Cc1ccc(CN2C[C@@H](N(C)C)[C@H]3OCCC[C@H]32)o1`, the cytotoxicity at 10 µM was -136%.

As to `Cn1ccnc1CN1CCC(F)(F)C2(CCN(c3cnccn3)C2)C1` (configuration not stated), the cytotoxicity at 10 µM was determined as 16.4%.

Regarding `COC1COC2(CCN(Cc3ccc4c(c3)OCO4)CC2)C1` (configuration not stated), the cytotoxicity at 10 µM was found to be 0.729%.

Regarding `O=C(Nc1cnccn1)[C@@H]1C[C@H]2OCC[C@H]2N(Cc2ccsc2)C1`, the cytotoxicity at 10 µM was -2.31%.

As for `Cc1cnc(N2CCC3(CCCCN3C)C2)nc1` (configuration not stated), the cytotoxicity at 10 µM turned out to be 3.29%.

For `Cc1ncsc1CN1C[C@H](OCC(C)C)[C@H]2OCCC[C@H]21`, the cytotoxicity at 10 µM was -140%.

For `c1cnc(NCc2cncc3c2CCN(Cc2cccs2)C3)nc1`, the cytotoxicity at 10 µM was found to be 7.33%.

As for `Cc1ccc(N2CCCC3(COCCN(c4ncccn4)C3)C2)nn1` (configuration not stated), the cytotoxicity at 10 µM is -131%.

As for `CC(C)NC(=O)c1ccc2nnc(C3CN(C)CCN3C)n2c1` (configuration not stated), the cytotoxicity at 10 µM was -139%.

As to `c1ccc(CN2Cc3nccn3CC(Cn3cncn3)C2)nc1` (configuration not stated), the cytotoxicity at 10 µM is -141%.
